T cruzi repl – blocks replication of Trypanosoma cruzi; T. cruzi beta-gal in NIH3T3, luminescence, 90 h; inhibition, % (no concentration beside the values); 300,000 compounds, 1.4% hits; AID 1885;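 active means mean inhibition across valid replicates above about 55%, limit read from the data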;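 further: signal also drops with host cell toxicity which is not excluded here; 0% = plate median of DMSO wells and 100% = zero luminescence signal; higher percent means less beta-gal luminescence so fewer parasites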
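Assay system: NIH/3T3 host cells with β-galactosidase reporter T. cruzi; input: 5,000 host fibroblasts per well; compound: single 50 nL compound addition per well in DMSO; timing: ≥90 h infection period, 3 h prior cell attachment; measured by: GalScreen β-gal luminescence, detergent lysis, 60 min; evaluation: percent inhibition of parasite-derived β-gal signal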
Efflux pump mplx – blocks antifungal efflux pumps in multiplex yeast assay. S. cerevisiae Candida pump triplex, Nile Red efflux. inhibition, % at 10 µM. 330,000 compounds, 0.44% hits;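 active means plate passing quality check with inhibition over a set limit, or well fluorescence over plate mean plus 4 SD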;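 further: Nile Red retained in pooled yeast measured as flow cytometry median fluorescence; 0% = buffer negative control and 100% = Enniatin B positive control; higher means more Nile Red kept so more efflux inhibition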
CSC inhib – cancer stem cell inhibition | cancer stem cell-like cells viability, luminescence | inhibition, % at 7.5 µM | 300,000 compounds, 1.1% hits; in the data active means inhibition above about 75%; tested in HMLE shEcad cells
WT yeast gro inh – growth inhibition of WT yeast, mitochondrial fusion screen; mitochondrial fusion phenotypic screen, WT strain; inhibition, % at 10 µM; 190,000 compounds, 2.1% hits; in the data active means inhibition above about 58%; tested in S. cerevisiae
SUMO Mot1 rescue – inhibitors of SUMOylation pathway: yeast Mot1-301 growth rescue; AID 2716; 320,000 compounds, 1% hits; growth rescue, % at 18.8 µM; S. cerevisiae Mot1-301 growth rescue, ATP luminescence, 38.5C; percent above DMSO median, 100 means doubled;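 active means every valid replicate shows activation above 250% relative to neutral control wells; inactive means the rest, any valid replicate at or below 250%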;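 further: OY570 slx delta 5 strain wells were the positive control but not used for scaling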
Beta apoptosis – beta cell apoptosis inhibition. INS-1E cytokine-induced death, ATP luminescence, 48 h; percent of positive-control rescue, neutral wells zero. protection from apoptosis, % (concentration not given with the values). 300,000 compounds, 0.8% hits;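 active means Every replicate reaches about 75%, or at least half do and their mean reaches it too, limit read from the data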;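 further: 0% = cytokine-treated negative control wells and 100% = positive control rescue; higher means more ATP so stronger rescue from cytokine killing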
Mot1 SUMO dose – yeast SUMO pathway inhibition in dose response; shares compounds with SUMO Mot1 rescue; S. cerevisiae Mot1-301 galactose growth, ATP luminescence, 24 h; -100 = growth of slx-deleted rescue strain; growth activity, percent, % at 42 µM; 2,300 tested, under 10 active; AID 493004;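 active means Signal drops as the depositor expects, and the fitted half-maximal dose is no more than ten times the top valid tested dose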;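 further: more negative values mean stronger growth rescue toward the control strain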
The depositor's hits bear a star; x = no result shown; + = active, no number; ! = not active in a repeat; [ ] = remark or other dose. Rows were chosen to be rich in hits. Some 4.8% of all compounds tested hit in one or more screens of this group.

SMILES | T cruzi repl | Efflux pump mplx | CSC inhib | WT yeast gro inh | SUMO Mot1 rescue | Beta apoptosis | Mot1 SUMO dose
Cc1ccnc(NC(=O)CC(c2ccccc2)c2ccccc2)n1 | 5 | 0 | -13 | 8 | 432* | 2 | 1
COc1ccc(/C=C2\SC(=S)N(CCCC(=O)Nc3cc(C)on3)C2=O)cc1OC | -11 | 1 | 7 | x | + | 0 | 0
O=C(Nc1ccc(NC(=O)c2ccc(Cl)c(S(=O)(=O)N3CCOCC3)c2)cc1)c1ccccc1 | -8 | 0 | -10 | x | -1 | -6 | x
COC(=O)c1ccccc1NC(=O)CSc1nnnn1CC(=O)O | -9 | 0 | x | x | 616* | -8 | 0
N#Cc1cc2c(nc1SC1CCCCC1O)CCCC2 (stereo not given) | 13 | 0 | -4 | 5 | 485* | -5 | 1
COc1ccc(CCNC(=O)C2CCCN2C(=O)Nc2ccc(F)cc2)cc1OC (stereo not given) | 3 | 0 | 6 | x | -11 | -4 | x
C[C@]12CC[C@H]3C(=CCc4cc(O)ccc43)[C@@H]1CCC2=O | 2 | 0 | 2 | -2 | 538*! | -5 | 0
O=C(c1ccco1)N1CCN(CC(=O)N2c3ccccc3CCc3ccccc32)CC1 | -8 | 0 | -13 | -2 | 368* | -4 | 0
COc1ccc(NC2CCCN(C(=O)CCc3scnc3C)C2)cc1 (stereo not given) | 1 | 0 | 3 | x | 439* | -7 | 0
C=CSc1sc(Cl)c(N2CCOCC2)c1[N+](=O)[O-] | -12 | 0 | -4 | 4 | 104 | 5 | x
O=C(CCc1c[nH]c2ccccc12)OCc1ccc(Br)cc1 | -1 | 0 | -11 | x | -32 | -2 | x
O=C(NCCNC(=O)c1ccccn1)c1ccc(-c2ccccc2)cc1 | -7 | 0 | -10 | x | 3 | -8 | x
Cc1ccc2[nH]c(CN3CCN(C)C(CCO)C3)c(C)c2c1 (stereo not given) | 2 | 0 | 16 | x | 4 | x | x
O=C(Cn1cccc1C(=O)c1ccccc1)NCc1ccc(F)cc1 | -5 | 0 | -7 | x | 2 | -2 | x
NS(=O)(=O)c1ccc(CCNC(=O)CN2CCN(c3ccc(F)cc3)CC2)cc1 | 4 | 0 | -8 | 3 | 650* | -1 | 1
CCOc1ccc2nc(SC3CC(=O)N(c4ccc(OC)cc4OC)C3=O)sc2c1 (stereo not given) | -12 | 0 | -2 | 25 | 26 | 10 | x
COc1ccc([C@H]2CC(=O)C=C(c3ccc(F)cc3OCc3ccccc3)C2)cc1 | x | 0 | -1 | x | -6 | 20 | x
CN(c1ccccc1)S(=O)(=O)c1ccc(C(=O)NCC2CCCO2)cc1 (stereo not given) | -14 | 0 | -3 | 1 | 451* | 1 | 0[21 µM]
CCn1c(-c2cc(-c3cc(C)ccc3C)nc3ccccc23)n[nH]c1=S | 7 | 0 | 11 | -4 | 5 | 5 | x
CCc1cc(/C(Cc2ccccn2)=N\O)c(O)cc1O | -7 | 0 | 0 | 12 | 486* | -9 | 0
c1ccc2c(c1)[nH]c1c(N3CCN(C4CCCCC4)CC3)ncnc12 | -7 | 0 | -6 | 2 | 739* | 2 | -1
O=C(CN1C(=O)NC2(CCCC2)C1=O)Nc1nc2ccccc2[nH]1 | -1 | 0 | -5 | x | 553* | -3 | 0
CCc1nnc(NC(=O)CSc2ncc(-c3ccccc3)n2CC)s1 | 8 | 0 | -13 | 2 | -9 | -10 | x
O=C(COC(=O)CCCN=C1NS(=O)(=O)c2ccccc21)NC(=O)NC1CCCC1 | -8 | 0 | -4 | 6 | 10 | -4 | x
CN(Cc1ccccc1)C(=S)Nc1ccc2nc3n(c(=O)c2c1)CCCCC3 | 0 | 0 | 40 | -9 | -5 | -1 | x
CCOC(=O)C1=C(C)OC(N)=C(C#N)C1c1cccc(C)c1 (stereo not given) | -4 | 0 | -7 | 2 | 2 | 0 | x
CN1C(=O)C2(NCCc3c2[nH]c2ccccc32)c2ccccc21 (stereo not given) | -19 | 0 | -3 | -24 | -21 | -6 | x
CCn1ccnc1CN(C)Cc1cn[nH]c1-c1ccc(OC)c(F)c1 | -7 | 0 | 4 | -8 | 15 | -4 | x
O=C(C1CCC(CNc2c(N3CCCCC3)c(=O)c2=O)CC1)N1CCN(C2CCCCC2)CC1 (stereo not given) | -2 | 0 | 4 | x | 499* | 8 | 1
CN(C)S(=O)(=O)c1cc(NC(=O)COC(=O)c2nc(Cl)ccc2Cl)ccc1Cl | x | 0 | 12 | x | 13 | -6 | x

Compound activity: PubChem, several laboratories
